Activity calls are given as the source filed them. The calls are words filed in the database; no cut-off is given here.
Key:
[1] = organism: Rattus norvegicus; test: Positive allosteric modulation of rat cortex AMPA receptor expressed in Xenopus laevis oocytes assessed as concentration required to 2 fold potentiation of (S)-AMPA-induced current amplitude by voltage clamp technique; assay type: cell-based
In short: (§1)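 Two-electrode voltage clamp at room temperature on Xenopus laevis oocytes expressing rat cortex poly(A+) mRNA, using 10 μM (S)-AMPA. Oocytes were pre-screened with 100 μM S22286, applied 45 s before, 30 s during and 30 s after AMPA; those with under 130-fold potentiation were excluded. Read-outs were drug concentrations for 2-fold or 5-fold current increase, EC50, and maximal effect as % of the AMPA current; n ≥ 3.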

[2] = organism: Rattus norvegicus; test: Positive allosteric modulation of rat brain AMPA receptor assessed as potentiation of 2 fold of (S)-AMPA-induced current amplitude by FlipR method
In short: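 Primary neuron cultures from rat embryonic cortex were stimulated with 300 μM AMPA. Membrane depolarization was read with a fluorescent membrane-potential dye in an imaging plate reader. Reported value is the drug concentration doubling the AMPA-induced fluorescence; n = 3, mean ± SEM (some n = 2).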

[3] = system: Mus musculus; test: Toxicity in mouse assessed as reduction in body temperature at 30 mg/kg, ip; assay type: organism-based; parameters: dose 30 mg/kg, route intraperitoneal; details: in vivo
[4] = organism: Rattus norvegicus; test: Positive allosteric modulation of rat cortex AMPA receptor expressed in Xenopus laevis oocytes assessed as potentiation of (S)-AMPA-induced current amplitude at 10 uM by voltage clamp technique relative to (S)-AMPA; assay type: cell-based; in short: as §1
[5] = system: Rattus norvegicus; test: Positive allosteric modulation of AMPA receptor in Wistar rat dentate gyrus assessed as increase in tetanus-induced field excitatory postsynaptic potential amplitude at 30 mg/kg, ip administered 1 hr prior to tetanus challenge measured after 3 hrs relative to vehicle-treated control; assay type: functional, organism-based; parameters: dose 30 mg/kg
In short: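 Anaesthetised Wistar rats, 30 mg/kg ip. Field EPSPs recorded in hippocampal dentate gyrus, each amplitude the average of four stimuli. Values normalised to the mean of the 1 h baseline before injection, taken as 100%. LTP induced by tetanic stimulation 1 h after injection, then EPSPs followed for 3 h.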

[6] = system: Mus musculus; test: Toxicity in mouse assessed as hypothermia at 30 mg/kg, po after 30 mins; assay type: organism-based; parameters: dose 30 mg/kg, route oral; details: in vivo, 0.5 h
In short: (§2)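 Irwin test in mice: a single oral dose of 30 mg/kg, five animals per compound. Behavioural and physiological changes were recorded, including body temperature at 30 min post-dose.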

[7] = Positive allosteric modulation of rat cortex AMPA receptor expressed in Xenopus laevis oocytes assessed as potentiation of (S)-AMPA-induced current amplitude by voltage clamp technique; assay type: cell-based; in short: as §1
[8] = organism: Rattus norvegicus; test: Positive allosteric modulation of AMPA receptor in Wistar rat hippocampus assessed as potentiation of (S)-AMPA-induced [3H]-NA release at 300 uM relative to (S)-AMPA
In short: (§3)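 Transverse hippocampal slices (300 μm) were loaded with [3H]noradrenaline ([…]) for 30 min at 37 °C, rinsed, then superfused with Krebs buffer, (S)-AMPA, or (S)-AMPA plus compound. Superfusate was collected in 5 min fractions and counted by scintillation. Fractional release was normalized to total radioactivity in all fractions plus tissue. Compound alone was compared with basal DMSO release, and co-application with (S)-AMPA alone (100%).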

[9] = system: Rattus norvegicus; test: Positive allosteric modulation of AMPA receptor in Wistar rat dentate gyrus assessed as increase in field excitatory postsynaptic potential amplitude at 30 mg/kg, ip after 1 hr; assay type: functional, organism-based; parameters: dose 30 mg/kg
In short: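 Anesthetized Wistar rats received 30 mg/kg ip. EPSfPs were recorded in the hippocampal dentate gyrus, with amplitude averaged over four stimuli. Values were normalized to the mean response during the 1 h baseline before injection (100%). One hour after injection, LTP was induced by tetanic stimulation and EPSfPs were followed for 3 h.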

[10] = organism: Rattus norvegicus; test: Positive allosteric modulation of AMPA receptor in rat hippocampal CA1 region assessed as potentiation of AMPA-induced excitatory postsynaptic field potential amplitude in CA1 region at 10 uM relative to basal value; assay type: tissue-based; details: Hippocampus
In short: (§4)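 Rat hippocampal slices were perfused with medium containing 1.2 mM Mg2+. EPSfPs were evoked in CA1 by Schaffer collateral stimulation, with compound at 10 μM. Area, amplitude and half-width were each normalized to the pre-application value (100%); n = 3.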

[11] = organism: Rattus norvegicus; test: Positive allosteric modulation of AMPA receptor in rat hippocampal CA1 region assessed as potentiation of AMPA-induced excitatory postsynaptic field potential half-width in CA1 region at 10 uM relative to basal value; assay type: tissue-based; details: Hippocampus; in short: as §4
[12] = organism: Rattus norvegicus; test: Positive allosteric modulation of rat cortex AMPA receptor expressed in Xenopus laevis oocytes assessed as concentration required to 5 fold potentiation of (S)-AMPA-induced current amplitude by voltage clamp technique; assay type: cell-based; in short: as §1
[13] = organism: Rattus norvegicus; test: Agonist activity at AMPA receptor in Wistar rat hippocampus assessed as [3H]-NA release at 300 uM relative to control; in short: as §3
[14] = system: Mus musculus; test: Cognitive enhancing effect in CD-1 mouse assessed as recognition of familiar object at 0.3 to 1 mg/kg, po after 1 hr by object recognition test; assay type: functional, organism-based
In short: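 Three-session object recognition test in CD1 mice, with a 24 h interval between sessions. Dosing was oral, 1 h before each session. Read-out was a discrimination index: exploration time of the new object minus that of the familiar object in the last session. n = 13; one-way ANOVA versus control.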

[15] = organism: Rattus norvegicus; test: Positive allosteric modulation of AMPA receptor in rat hippocampal CA1 region assessed as potentiation of AMPA-induced excitatory postsynaptic field potential area in CA1 region at 10 uM relative to basal value; assay type: tissue-based; details: Hippocampus; in short: as §4
[16] = system: Mus musculus; test: Acute toxicity in mouse assessed as convulsion followed by apathy at 30 mg/kg, po; assay type: organism-based; parameters: dose 30 mg/kg, route oral; details: in vivo
In short: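 Irwin screen for acute neurotoxicity in mice: single oral dose of 30 mg/kg, then behavioural and physiological state recorded (convulsions, apathy, body temperature). Five animals per compound.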

[17] = system: Mus musculus; test: Toxicity in mouse assessed as hypothermia at 30 mg/kg, po; assay type: organism-based; parameters: dose 30 mg/kg, route oral; details: in vivo; in short: as §2

| Compound | Activity [1] | Activity [2] | Emax [4] | also measured |
| --- | --- | --- | --- | --- |
| O=S1(=O)N=CNc2c(Cl)sc(Cl)c21 | > 100 µM |  |  |  |
| CCCN1C=NS(=O)(=O)c2sc(Cl)cc21 |  | > 100 µM | 2070% | T [3]: 4.6 °C |
| O=S1(=O)N=CN(CCF)c2c(Cl)sc(Cl)c21 | 26.5 µM | 20.3 µM | > 2330% |  |
| O=S1(=O)N=CN(CC(F)F)c2cc(Cl)sc21 |  | 100 µM |  |  |
| CCN1CNS(=O)(=O)c2cc(Cl)sc21 | 4.4 µM | 10.4 µM | 2830% | Activity [5]: Active; Activity [6]: Non-toxic; EC50 [7]: 11 µM; Activity [8]: 281%; Activity [9]: Active; Activity [10]: 3.7%; Activity [11]: 11.7%; Activity [12]: 24 µM; Activity [13]: 34%; Activity [14]: Active; Activity [15]: 18.3% |
| CC(C)N1C=NS(=O)(=O)c2sc(Cl)cc21 | > 100 µM | > 100 µM | > 277% |  |
| O=S1(=O)N=CN(CCF)c2cc(Cl)sc21 | > 300 µM | > 100 µM | 204% |  |
| CCN1CNS(=O)(=O)c2c(Cl)sc(Cl)c21 | 71 µM | > 55 µM | > 955% |  |
| O=S1(=O)NCN(CCF)c2c(Cl)sc(Cl)c21 | 113 µM | > 100 µM | > 485% |  |
| O=S1(=O)NCN(CCCF)c2cc(Cl)sc21 | 12 µM | > 45.7 µM | > 3780% |  |
| CCN1C=NS(=O)(=O)c2sc(Cl)cc21 | 172 µM | > 100 µM | > 175% |  |
| CCCN1CNS(=O)(=O)c2c(Cl)sc(Cl)c21 | > 300 µM | > 100 µM | > 126% |  |
| CC(C)N1CNS(=O)(=O)c2sc(Cl)cc21 | 4.2 µM | 9.55 µM | 217% |  |
| O=S1(=O)N=CN(CCCF)c2cc(Cl)sc21 | > 300 µM | 100 µM | 107% |  |
| O=S1(=O)NCNc2cc(Cl)sc21 | 216 µM | > 100 µM | 253% |  |
| O=S1(=O)NCNc2c(Cl)sc(Cl)c21 | 72 µM | > 100 µM | > 973% |  |
| CN1CNS(=O)(=O)c2sc(Cl)cc21 | 36 µM |  | > 462% |  |
| CCCN1CNS(=O)(=O)c2sc(Cl)cc21 | 15 µM | 25.1 µM | 2090% |  |
| CN1C=NS(=O)(=O)c2c(Cl)sc(Cl)c21 | 81 µM |  | > 413% |  |
| CCN1C=NS(=O)(=O)c2cc(Cl)sc21 |  | > 100 µM |  |  |
| O=S1(=O)NCN(CC(F)F)c2c(Cl)sc(Cl)c21 | 235 µM | > 100 µM | > 227% |  |
| CN1C=NS(=O)(=O)c2sc(Cl)cc21 | > 166 µM | > 100 µM |  |  |
| CN1CNS(=O)(=O)c2c(Cl)sc(Cl)c21 | 5.4 µM |  | 2920% |  |
| O=S1(=O)N=CN(CC(F)F)c2c(Cl)sc(Cl)c21 |  | > 100 µM |  |  |
| CCN1C=NS(=O)(=O)c2c(Cl)sc(Cl)c21 | 42 µM |  | > 1000% |  |
| O=S1(=O)N=CN(CF)c2cc(Cl)sc21 |  | > 100 µM |  |  |
| CCN1CNS(=O)(=O)c2sc(Cl)cc21 | 3.6 µM |  | 2270% | EC50 [7]: 9.2 µM; Activity [12]: 18.5 µM |
| CCCN1C=NS(=O)(=O)c2c(Cl)sc(Cl)c21 |  | > 100 µM |  |  |
| O=S1(=O)NCN(CCF)c2cc(Cl)sc21 | 2 µM | 3.32 µM | 5600% | Activity [16]: Toxic; Activity [10]: 33.7%; Activity [15]: 9.3% |
| O=S1(=O)NCN(CC(F)F)c2cc(Cl)sc21 | 1.6 µM | 2.9 µM | 2560% | Activity [17]: 60%; Activity [10]: 15.3%; Activity [11]: 14.3%; Activity [15]: 22.7% |

Source: ChEMBL document CHEMBL3085641, “Development of thiophenic analogues of benzothiadiazine dioxides as new powerful potentiators of 2-amino-3-(3-hydroxy-5-methylisoxazol-4-yl)propionic acid (AMPA) receptors” (J Med Chem, 2013)
